# Laboratory results taken from article PMC6398930 (Bioorganic & medicinal chemistry letters, 2019).
# Legend:
# GIRK1/2 = target: T1, GIRK1/2 (Homo sapiens, UniProt P48051+P48549); experiment: Thallium flux assay, GIRK1/2 expressing HEK293 cells; assay type: cell-based; details: for Loss of GIRK1/2 potency/activity relative to 15a: compared with parent amide/phenyl compound 15a; for Selectivity GIRK1/2 vs GIRK1/4 (in words): thallium flux
# T1 sequence (P48549 1-501): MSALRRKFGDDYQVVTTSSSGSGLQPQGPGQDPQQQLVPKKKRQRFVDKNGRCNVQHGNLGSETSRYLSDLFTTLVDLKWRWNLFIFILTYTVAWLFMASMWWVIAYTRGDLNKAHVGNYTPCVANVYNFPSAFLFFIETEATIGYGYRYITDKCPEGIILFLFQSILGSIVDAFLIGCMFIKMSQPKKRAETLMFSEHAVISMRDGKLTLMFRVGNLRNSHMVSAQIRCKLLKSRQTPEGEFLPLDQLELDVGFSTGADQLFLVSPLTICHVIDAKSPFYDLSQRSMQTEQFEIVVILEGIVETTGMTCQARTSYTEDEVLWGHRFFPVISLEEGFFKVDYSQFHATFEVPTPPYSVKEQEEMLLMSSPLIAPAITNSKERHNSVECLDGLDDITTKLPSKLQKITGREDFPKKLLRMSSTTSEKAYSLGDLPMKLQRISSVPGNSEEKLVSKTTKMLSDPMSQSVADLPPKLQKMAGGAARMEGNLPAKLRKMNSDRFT
# T1 sequence (P48051 1-423): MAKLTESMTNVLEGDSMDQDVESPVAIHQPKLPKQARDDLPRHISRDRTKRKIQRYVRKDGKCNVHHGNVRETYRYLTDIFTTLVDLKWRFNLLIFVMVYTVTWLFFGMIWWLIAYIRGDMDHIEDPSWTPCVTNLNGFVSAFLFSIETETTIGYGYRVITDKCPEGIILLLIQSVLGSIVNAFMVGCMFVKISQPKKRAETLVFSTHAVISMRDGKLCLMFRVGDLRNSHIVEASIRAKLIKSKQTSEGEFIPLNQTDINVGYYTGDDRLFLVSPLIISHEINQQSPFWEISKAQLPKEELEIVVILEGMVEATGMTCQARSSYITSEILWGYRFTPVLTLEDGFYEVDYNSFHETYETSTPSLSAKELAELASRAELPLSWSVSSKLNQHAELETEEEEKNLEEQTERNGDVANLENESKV
# [1] = Intrinsic and predicted hepatic clearance in human liver microsomes; assay type: in vitro ADME
# Outline: (§1)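 Part of an outsourced Tier 1 in vitro DMPK panel. Intrinsic clearance was measured in liver microsomes from the species named in each line and scaled. Predicted hepatic clearance was derived from the same microsomal experiments.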
# [2] = Intrinsic and predicted hepatic clearance in mouse liver microsomes; assay type: in vitro ADME; details: for CLint scaled / Predicted hepatic clearance mCLHEP: mouse, liver microsomes
# Outline: as §1
# [3] = Stability in Human Liver S9 fractions; assay type: in vitro ADME
# [4] = Plasma unbound fraction, mouse plasma; assay type: in vitro ADME
SMILES,"CLint scaled ([1]; human, liver microsomes) [mL/min/kg]",CLint scaled [2] [mL/min/kg],further results
Cc1cc(NC(=O)Cn2nnc(-c3ccccn3)n2)n(C2CCCCC2)n1 [16b],–,–,Loss of GIRK1/2 potency/activity relative to 15a (GIRK1/2): > 20 fold
Cc1cc(NC(=O)Cn2nnc(-c3ccccc3)n2)n(CC2CCCCC2)n1 [15q],753,> 5930,Selectivity GIRK1/2 vs GIRK1/4 (in words) (GIRK1/2): lost selectivity between GIRK1/2 and GIRK1/4
Cc1cc(NC(=O)Cn2nncc2-c2ccccc2)n(C2CCCCC2)n1 [17b],209,3490,–
Cc1cc(NC(=O)Cn2nnc(-c3cccc(F)c3)n2)n(C2CCCCC2)n1 [16g],162,2710,Selectivity GIRK1/2 vs GIRK1/4 (in words) (GIRK1/2): more selective for GIRK1/2 vs. GIRK1/4
"Cc1cc(NC(=O)Nc2ccc(F)c(F)c2)n(Cc2ccccc2)n1 [compound 1, reference compound]",–,–,Selectivity GIRK1/2 vs GIRK1/4 (in words) (GIRK1/2): activate GIRK1/2 preferentially over GIRK1/4
Cc1cc(NC(=O)Cn2ccc(-c3ccccc3)n2)n(C2CCCCC2)n1 [17e],–,–,"GIRK1/2 potency, fold less potent than 17f (GIRK1/2; 17e vs 17f): ~ 8 fold"
Cc1cc(NC(=O)Cn2nnc(-c3ccccc3)n2)n(C2CCS(=O)(=O)C2)n1 (stereo not shown) [15k],< 23.1,< 49.5,"Stability in human liver microsomes (in words) [1]: stable; Predicted hepatic clearance hCLHEP ([1]; human, liver microsomes): <10.7 mL/min/kg; Stability in mouse liver microsomes (in words) [2]: stable; Predicted hepatic clearance mCLHEP [2]: <31.9 mL/min/kg; Stability in human S9 fractions (in words) [3]: stable; CLHEP in Human Liver S9 fractions ([3]; human liver S9): <1.0 mL/min/kg; CLint scaled ([3]; human, liver S9 fractions): 2.6 mL/min/kg"
Cc1cc(NC(=O)Cn2nnc(-c3ccccc3)n2)n(C2CCCCC2)n1 [15a],186,2920,–
Cc1cc(NC(=O)Cn2nnc(-c3ccc(Cl)c(Cl)c3)n2)n(C2CCCCC2)n1 [16d],99.9,489,–
Cc1cc(NC(=S)Cn2nnc(-c3ccccc3)n2)n(C2CCCCC2)n1 [15b],346,> 5930,Predicted hepatic clearance mCLHEP [2]: >88.7 mL/min/kg; Loss of GIRK1/2 potency/activity relative to 15a (GIRK1/2): ~7 fold; Recovery in mouse plasma (in words) [4]: poor recovery
Cc1cc(NC(=O)Cn2nnc(-c3cccnc3)n2)n(C2CCCCC2)n1 [16a],–,–,Loss of GIRK1/2 potency/activity relative to 15a (GIRK1/2): > 20 fold
Cc1cc(NC(=O)Cn2cc(-c3ccccc3)nn2)n(C2CCCCC2)n1 [17a],54.6,596,–
Cc1cc(NC(=O)Cn2nnc(-c3ccccc3)n2)n(C2CCC(F)(F)CC2)n1 [15d],77.3,723,–
